Test results from PMC8501684 (International Journal for Parasitology: Drugs and Drug …, 2021).

How the values were obtained:
[1] = test system: Naegleria fowleri ATCC® 30215™ trophozoites; experiment: In vitro activity assay; format: cell-based; settings: for N. fowleri ATCC® 30215™ SI (CC50/IC50): selectivity index, CC50 J774A.1 / IC50 ATCC 30215
Summary of the method: (§1)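 Both strains were grown axenically at 37 °C in 2% Bactocasitone with 10% FBS, penicillin G and streptomycin. Trophozoites from a 2*10^5 cells/ml stock were seeded in duplicate with serial compound dilutions in the same medium, plus a medium-only negative control. AlamarBlue (10% of medium volume) was added for 48 h at 37 °C with slight agitation, read at 570 nm […] with a 630 nm reference. Inhibitory concentrations came from non-linear regression; experiments were done in triplicate and averaged.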

[2] = Cytotoxicity assay; format: cell-based; settings: mouse, J774A.1 murine macrophage cells
Summary of the method: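 J774A.1 macrophages were kept in DMEM with 10% FBS and 10 μg/mL gentamicin at 37 °C, 5% CO2. Cells from a 10^5 cells/ml stock got a range of compound concentrations plus AlamarBlue (10% of medium volume), with a medium-only negative control. Incubation was 24 h at 37 °C in 5% CO2, and CC50 was derived from the read-out.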

[3] = test system: Naegleria fowleri ATCC® 30808™ trophozoites; experiment: In vitro activity assay; format: cell-based; settings: for N. fowleri ATCC® 30808™ SI (CC50/IC50): selectivity index, CC50 J774A.1 / IC50 ATCC 30808
Summary of the method: as §1

[4] = various species plasma; ref Tian et al., 2016; cited from earlier work
[5] = ref Tian et al., 2016; cited from earlier work

Compound	IC50 ([1]; Naegleria fowleri, ATCC30215, 48 h, read-out: N. fowleri ATCC® 30215™ IC50)	N. fowleri ATCC® 30215™ SI (CC50/IC50) [1]	CC50 at 24 h [2]	IC50 ([3]; Naegleria fowleri, ATCC30808, 48 h, read-out: N. fowleri ATCC® 30808™ IC50)	N. fowleri ATCC® 30808™ SI (CC50/IC50) [3]	protein binding to plasma [4]	half-life [5]	pharmacokinetic profile [5]	tissue distribution [5]
C[C@@H]1[C@H](O)[C@@H](C)/C=C/C=C/C=C/C=C/C=C/C=C/C=C/[C@H](O[C@@H]2O[C@H](C)[C@@H](O)[C@H](N)[C@@H]2O)C[C@@H]2O[C@](O)(C[C@@H](O)C[C@@H](O)[C@H](O)CC[C@@H](O)C[C@@H](O)CC(=O)O[C@H]1C)C[C@H](O)[C@H]2C(=O)O [Amphotericin B]	166 ± 26 nM	≥1204.819	≥ 200000 nM	121 ± 32 nM	≥1652.893				
CCCCC1OC(=O)c2cc(Br)ccc21 (stereo not drawn) [Br-NBP, 3-butyl-6-bromo-1(3H)-isobenzofuranone]						different degree protein binding to various species plasma	short half-life	good dose-linear pharmacokinetic profile	wide tissue distribution
CCCCCCCCCCCCCCCCOP(=O)([O-])OCC[N+](C)(C)C [Miltefosine]		1.568	128000 ± 8850 nM		3.301				
